Published values from different studies.

Compound | assay | test system | conditions | measurement | value
O=C(O)c1cccc(OC(=O)N2CCC(CCn3ccc4ccc(F)cc43)CC2)c1 | HPLC | – | – | chromatographic logP | 3.6
Nc1nc(-c2ccccc2)nc2[nH]nc(Nc3ccc(C(F)(F)F)cc3)c12 | – | mouse, plasma | oral, 100 mg/kg, 30 min | concentration | 418 ng/mL
Cc1ccccc1C(=O)NN=Cc1ccc(O)c(Br)c1 | – | mouse, plasma | intravenous, 1.6 mg/kg | half-life | 1.24 h
CN[C@H](CC(C)C)C(=O)N[C@H]1C(=O)N[C@@H](CC(N)=O)C(=O)N[C@H]2C(=O)NC3C(=O)N[C@H](C(=O)N[C@H](C(=O)NCCC[N+](C)(C)C)c4cc(O)cc(O)c4-c4cc3ccc4O)[C@H](O)c3ccc(c(Cl)c3)Oc3cc2cc(c3OC2OC(CO)C(O)[C@H](O)[C@@H]2O[C@H]2CC(C)(NCc3ccc(-c4ccc(Cl)cc4)cc3)[C@H](O)[C@H](C)O2)Oc2ccc(cc2Cl)[C@H]1O (some centres unmarked) | – | mouse, plasma | intravenous, 10 mg/kg | half-life | 7 h
O=C(NCCCCCn1ccc2ccc(F)cc21)Oc1ccc(F)cc1 | HPLC | – | – | chromatographic logP | 4.2
C[C@]12CC[C@H](n3ccnc3)CC1=CC[C@@H]1[C@@H]2CC[C@]2(C)C(n3cnc4ccccc43)=CC[C@@H]12.Cl | – | male CD-1 mouse, plasma | intravenous, 1 mg/kg | half-life | 17.1 h
N#Cc1ccccc1OC(=O)NCCCCCn1ccc2ccc(F)cc21 | HPLC | – | – | chromatographic logP | 3.9
C=C[C@H]1CN2CC[C@H]1C[C@H]2[C@H](O)c1ccnc2ccccc12 | – | water | – | logP | 2.68
Cc1cc(C)nc(Nc2ncc(C(=O)NCCc3c(C)[nH]c4ccccc34)cn2)c1 | metabolic stability | dog, liver microsomes | 1 µM | microsomal CLint | 72 µL/min/mg
CC[C@H]1CN2CC[C@H]1C[C@H]2[C@H](O)c1ccnc2ccc(OC)cc12 | – | water | – | logP | 3.07
C[C@]12CC[C@H](O)CC1=CC[C@@H]1[C@@H]2CC[C@]2(C)C(n3cnc4ccccc43)=CC[C@@H]12.Cl | – | mouse, plasma | oral, 10 mg/kg | half-life | 5.16 h
N[C@@H](Cc1ccccc1)C(=O)N1C/C(=C\c2ccc(Cl)c(Cl)c2)C(=O)/C(=C/c2ccc(Cl)c(Cl)c2)C1 | – | mouse, plasma | oral, 20 mg/kg | half-life | 2.6 h
C[C@H]1COCCN1c1nc(NCc2cccnc2C(F)(F)F)c2cccnc2n1 | metabolic stability | dog, hepatocytes | – | hepatocyte CLint | 10 µL/min/10⁶ cells
O=C(NCCCCCn1ccc2ccc(F)cc21)Oc1ccc(C(=O)O)cc1 | HPLC | – | – | chromatographic logP | 2.8
N=c1c2c(-c3ccccc3)c(-c3ccccc3)n(Cc3ccccc3)c2ncn1[C@H]1CC[C@H](O)CC1 | metabolic stability | monkey, hepatocytes | 1 µM, 4 h | compound remaining | 119%
Cc1ccncc1OC(=O)NCCCCCn1ccc2ccc(F)cc21 | HPLC | – | – | chromatographic logP | 2.7
NCC(=O)Nc1ccc(-n2nc(C(F)(F)F)cc2-c2ccc3c(ccc4ccccc43)c2)cc1 | – | mouse, plasma | oral, 80 mg/kg | half-life | 22 h
